According to ChEMBL document CHEMBL4177761, “Highlights of the Structure-Activity Relationships of Benzimidazole Linked Pyrrolidines Leading to the Discovery of the Hepatitis C Virus NS5A Inhibitor Pibrentasvir (ABT-530)” (J Med Chem, 2018):
Positions count from the first letter of the chain named.

Columns and labels:
[1] = Cmax in dog at 2.5 mg/kg, po by LC-MS method; assay type: ADME, organism-based, Canis lupus familiaris; design: dose 2.5 mg/kg, route oral; settings: in vivo
In short: (§1)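 Single dose in dog or monkey, 1 mg/kg IV or 2.5 mg/kg PO. Plasma drug measured by LC-MS after acetonitrile protein precipitation with an internal standard. Quantified by linear regression of parent/internal-standard peak-area ratio against spiked standards.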

[2] = target: T1, Nonstructural protein 5A (Hepatitis C virus) (UniProt Q5L478); assay: Inhibition of NS5A Q30R mutant in HuH7 cell infected HCV genotype 1a H77 assessed as decrease in viral replication after 4 days by luciferase reporter gene assay relative to wild type protein; settings: Hepatitis C virus (isolate H77)
T1 sequence (whole entry): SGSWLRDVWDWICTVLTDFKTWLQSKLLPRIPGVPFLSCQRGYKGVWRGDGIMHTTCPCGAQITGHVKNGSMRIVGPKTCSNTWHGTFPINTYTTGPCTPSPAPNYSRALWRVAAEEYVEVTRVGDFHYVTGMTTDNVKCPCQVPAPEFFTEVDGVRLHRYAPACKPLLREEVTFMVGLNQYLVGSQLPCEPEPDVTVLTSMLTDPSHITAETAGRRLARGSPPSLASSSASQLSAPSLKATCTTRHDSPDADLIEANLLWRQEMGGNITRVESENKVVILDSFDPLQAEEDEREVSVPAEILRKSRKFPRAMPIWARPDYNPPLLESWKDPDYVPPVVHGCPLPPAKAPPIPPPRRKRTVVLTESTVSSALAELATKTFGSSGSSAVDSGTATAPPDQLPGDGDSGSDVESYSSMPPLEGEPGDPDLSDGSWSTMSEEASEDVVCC
In short: (§2)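 Stable subgenomic luciferase replicons in Huh-7 cells: genotype 1a-H77 carrying NS5A substitutions M28T, Q30E, Q30R, Y93C, Y93H or Y93N, tested alongside the wild-type replicon. Cells are incubated 4 days with compound in DMEM with 5% FBS. Luciferase read-out, EC50 by 4-parameter logistic fit, and fold change versus wild type.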

[3] = Cmax in monkey at 2.5 mg/kg, po by LC-MS method; assay type: ADME, organism-based, Macaca mulatta; design: dose 2.5 mg/kg, route oral; settings: rhesus monkey, in vivo; in short: as §1
[4] = system: T2, Nonstructural protein 5A (Hepatitis C virus), Q5L478 [Y93C]; assay: Inhibition of NS5A Y93C mutant in HuH7 cell infected HCV genotype 1a H77 assessed as decrease in viral replication after 4 days by luciferase reporter gene assay relative to wild type protein; settings: Hepatitis C virus (isolate H77); in short: as §2
T2 sequence (whole entry): T1 sequence (whole entry) with Y93C

[5] = Half life in rat at 3 mg/kg, po by LC-MS method; assay type: ADME, organism-based; settings: in vivo
In short: (§3)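 Single dose, 3 mg/kg, in mouse or rat. IV vehicle: DMSO:Tween 80:PEG-400:D5W 2:5:20:73 (v/v). PO vehicle: Phosol 53 MCT:PEG-400:Poloxamer 124:Cremophor RH40 40:20:20:20 (w/w). Acetonitrile protein precipitation, then LC-MS/MS in negative-ion MRM against an internal standard; LOQ ~20 ng/mL.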

[6] = Drug level in dog at 2.5 mg/kg, po at 24 hrs by LC-MS method; assay type: ADME, organism-based, Canis lupus familiaris; settings: in vivo, read-out: Drug uptake; in short: as §1
[7] = target: T1, Nonstructural protein 5A (Hepatitis C virus); assay: Inhibition of NS5A M28T mutant in HuH7 cell infected HCV genotype 1a H77 assessed as decrease in viral replication after 4 days by luciferase reporter gene assay relative to wild type protein; settings: Hepatitis C virus (isolate H77); in short: as §2
[8] = target: T1, Nonstructural protein 5A (Hepatitis C virus); assay: Inhibition of NS5A Q30E mutant in HuH7 cell infected HCV genotype 1a H77 assessed as decrease in viral replication after 4 days by luciferase reporter gene assay relative to wild type protein; settings: Hepatitis C virus (isolate H77); in short: as §2
[9] = system: T3, Nonstructural protein 5A (Hepatitis C virus), Q5L478 [Y93N]; assay: Inhibition of NS5A Y93N mutant in HuH7 cell infected HCV genotype 1b Con1 assessed as decrease in viral replication after 4 days by luciferase reporter gene assay relative to wild type protein; settings: Hepatitis C virus (isolate Con1)
T3 sequence (whole entry): T1 sequence (whole entry) with Y93N
In short: as §2, with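 “1b-Con1” for “1a-H77”, “NS5A” for “NS5A substitutions M28T, Q30E, Q30R, Y93C,”, “from a” for “by”, “expressed as” for “and”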

[10] = AUClast in mouse at 3 mg/kg, iv by LC-MS method; assay type: ADME, organism-based; design: dose 3 mg/kg, route intravenous, time 0 - last; settings: in vivo; in short: as §3
[11] = Tmax in mouse at 3 mg/kg, po by LC-MS method; assay type: ADME, organism-based; settings: in vivo
[12] = Half life in monkey at 2.5 mg/kg, po by LC-MS method; assay type: ADME, organism-based, Macaca mulatta; settings: rhesus monkey, in vivo; in short: as §1
[13] = Oral bioavailability in rat at 3 mg/kg by LC-MS method; assay type: ADME, organism-based; settings: in vivo; in short: as §3
[14] = Plasma clearance in dog at 1 mg/kg, iv by LC-MS method; assay type: ADME, organism-based, Canis lupus familiaris; in short: as §1
[15] = Apparent volume of distribution in monkey at 1 mg/kg, iv by LC-MS method; assay type: ADME, organism-based, Macaca mulatta; settings: rhesus monkey, in vivo, read-out: Vc; in short: as §1
[16] = AUClast in mouse at 3 mg/kg, po by LC-MS method; assay type: ADME, organism-based; design: dose 3 mg/kg, time 0 - last, route oral; settings: in vivo; in short: as §3
[17] = Drug level in mouse at 3 mg/kg, po at 24 hrs by LC-MS method; assay type: ADME, organism-based; settings: in vivo, read-out: Drug uptake; in short: as §3
[18] = Oral bioavailability in dog at 2.5 mg/kg by LC-MS method; assay type: ADME, organism-based, Canis lupus familiaris; settings: in vivo; in short: as §1

Question: Which Cmax [1] does the source give for `COC(=O)N[C@H](C(=O)N1CCC[C@H]1c1nc2cc([C@H]3CC[C@H](c4cc5nc([C@@H]6CCCN6C(=O)[C@@H](NC(=O)OC)[C@@H](C)OC)[nH]c5cc4F)N3c3cc(F)c(N4CCC(c5ccc(F)cc5)CC4)c(F)c3)c(F)cc2[nH]1)[C@@H](C)OC` [PIBRENTASVIR] here?
Answer: The Cmax was 562 nM.

Question: And the fold change (FC) [2]?
Answer: Its fold change (FC) is 1.7.

Question: What about the Cmax [3] of the same molecule?
Answer: Its Cmax is 260 nM.

Question: And the fold change (FC) [4]?
Answer: Its fold change (FC) is 1.7.

Question: And the half-life [5]?
Answer: The half-life was 7 h.

Question: What about the concentration at 24 h [6] of the same molecule?
Answer: Its concentration at 24 h is 82 nM.

Question: What about the fold change (FC) [7] of the same molecule?
Answer: Its fold change (FC) is 2.1.

Question: And the fold change (FC) [8]?
Answer: The fold change (FC) was 2.4.

Question: And the fold change (FC) [9]?
Answer: Its fold change (FC) is 0.6.

Question: And the AUC(0-t) [10]?
Answer: Its AUC(0-t) is 252 µg·h/mL.

Question: What about the Tmax [11] of the same molecule?
Answer: Its Tmax is 11 h.

Question: What about the half-life [12] of the same molecule?
Answer: The half-life was 5.69 h.

Question: What about the bioavailability [13] of the same molecule?
Answer: Its bioavailability is 9.9%.

Question: And the clearance [14]?
Answer: The clearance was 1.62 mL/min/kg.

Question: And the Vd [15]?
Answer: Its Vd is 0.07 L/kg.

Question: What about the AUC(0-t) [16] of the same molecule?
Answer: The AUC(0-t) was 20 µg·h/mL.

Question: What about the concentration at 24 h [17] of the same molecule?
Answer: Its concentration at 24 h is 467 nM.

Question: What about the bioavailability [18] of the same molecule?
Answer: The bioavailability was 29.8%.
